In ChEMBL document CHEMBL1136006, “New PET imaging agent for the serotonin transporter: [(18)F]ACF (2-[(2-amino-4-chloro-5-fluorophenyl)thio]-N,N-dimethyl-benzenmethanamine)” (J Med Chem, 2002):

Experiments:
Rattus norvegicus [1] = organism: Rattus norvegicus; assay: Organ distribution of [18F]-ACF radiolabeled compound in rat lung after 30 min; type: ADME, organism-based; details: in vivo, 0.5 h
How it was run: (§1)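 Under ether anesthesia, 30 μCi no-carrier-added tracer in 0.2 mL saline injected into the femoral vein. Rats killed by cardiac excision at the stated time. Organs were removed, weighed and counted; % dose/organ was calculated against counts of a 1% initial-dose standard. Three rats per time, average ± SD.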

Rattus norvegicus [2] = organism: Rattus norvegicus; assay: Organ distribution of [18F]-ACF radiolabeled compound in rat liver after 30 min; type: ADME, organism-based; details: in vivo, 0.5 h; how it was run: as §1
Rattus norvegicus [3] = organism: Rattus norvegicus; assay: Regional brain distribution of [18F]-ACF radiolabeled compound in rat hypothalamus after 2 min; type: ADME, organism-based; details: in vivo
How it was run: (§2)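 Rats (three per group) under ether anesthesia got 30 μCi tracer in 0.2 mL saline into the femoral vein and were killed by cardiac excision at the stated time. Cortex, striatum, hippocampus, cerebellum, hypothalamus and the rest of brain were dissected, weighed and gamma counted. %dose/g was taken against counts of a diluted initial dose. Regional ratios are each region's %dose/g over cerebellum's. Mean ± SD.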

Rattus norvegicus [4] = assay: Effect of pretreatment with (+)-McN5652 with a dose of 2 mg/kg (i.v.) on specific binding of [18F]ACF in rat brain cerebellum; type: ADME, organism-based; parameters: dose 2 mg/kg, route intravenous; details: in vivo, iv
How it was run: (§3)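 Rats pretreated iv with drug (2 mg/kg) or saline 5 min before iv [18F]ACF (50 μCi). Sacrificed 1 h after tracer. Brain regions were dissected, weighed and counted, and % dose/g was calculated against a diluted initial dose. Drug-treated rats were compared with saline controls by ANOVA/Dunnett's test (p<0.05). Three rats per point, average ± SD.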

Rattus norvegicus [5] = assay: Ratio of effect of pretreatment with nisoxatine with a dose of 2 mg/kg (i.v.) on specific binding of [18F]ACF in rat brain hypothalamus to that of cerebellum; type: ADME, organism-based; parameters: dose 2 mg/kg, route intravenous; details: in vivo, iv
How it was run: (§4)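 Rats (three per point) pretreated iv with competing drug at 2 mg/kg or saline (control) 5 min before iv [18F]ACF (50 μCi). At 1 h post tracer, brain regions (cortex, striatum, hippocampus, cerebellum, hypothalamus, remainder) dissected, weighed, counted as % dose/g and expressed as ratio to cerebellum. Average ± SD; ANOVA with Dunnett's test vs saline controls, p < 0.05.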

Rattus norvegicus [6] = assay: Ratio of effect of pretreatment with methylphenidate with a dose of 2 mg/kg (i.v.) on specific binding of [18F]ACF in rat brain striatum to that of cerebellum; type: ADME, organism-based; parameters: dose 2 mg/kg, route intravenous; details: in vivo, iv; how it was run: as §4
Rattus norvegicus [7] = organism: Rattus norvegicus; assay: Ratio of regional brain distribution of [18F]ACF radiolabeled compound in rat hypothalamus to that of cerebellum after 240 min; type: ADME, organism-based; details: in vivo, 4 h; how it was run: as §2
Rattus norvegicus [8] = organism: Rattus norvegicus; assay: Ratio of regional brain distribution of [18F]ACF radiolabeled compound in rat cortex to that of cerebellum after 60 min; type: ADME, organism-based; details: in vivo, 1 h; how it was run: as §2
Rattus norvegicus [9] = organism: Rattus norvegicus; assay: Organ distribution of [18F]ACF radiolabeled compound in rat blood after 2 min; type: ADME, organism-based; details: in vivo
How it was run: (§5)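 Rats, three per time point, under ether anesthesia; 30 μCi tracer in 0.2 mL saline injected into femoral vein. Sacrificed by cardiac excision under ether at 2, 30, 60, 120 or 240 min. Organs removed, weighed and counted; % dose/organ calculated against counts of 1% of initial dose counted at the same time. Average of three rats ± SD.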

Rattus norvegicus [10] = assay: Effect of pretreatment with nisoxatine with a dose of 2 mg/kg (i.v.) on specific binding of [18F]ACF in rat brain remainder; type: ADME, organism-based; parameters: dose 2 mg/kg, route intravenous; details: in vivo, iv; how it was run: as §3
Rattus norvegicus [11] = assay: Effect of pretreatment with methylphenidate with a dose of 2 mg/kg (i.v.) on specific binding of [18F]-ACF in rat brain striatum; type: ADME, organism-based; parameters: dose 2 mg/kg, route intravenous; details: in vivo, iv; how it was run: as §3
Rattus norvegicus [12] = organism: Rattus norvegicus; assay: Organ distribution of [18F]-ACF radiolabeled compound in rat brain after 60 min; type: ADME, organism-based; details: in vivo, 1 h; how it was run: as §1
Rattus norvegicus [13] = organism: Rattus norvegicus; assay: Organ distribution of [18F]ACF radiolabeled compound in rat blood after 60 min; type: ADME, organism-based; details: in vivo, 1 h; how it was run: as §5
Rattus norvegicus [14] = organism: Rattus norvegicus; assay: Ratio of regional brain distribution of [18F]-ACF radiolabeled compound in rat hippocampus to that of cerebellum after 2 min; type: ADME, organism-based; details: in vivo
How it was run: (§6)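 Rats, three per time point, given 30 μCi tracer in 0.2 mL saline into femoral vein under ether anesthesia; killed at 2, 30, 60, 120 or 240 min. Cortex, striatum, hippocampus, cerebellum, hypothalamus and rest of brain dissected, weighed, counted; % dose/g against diluted initial dose, then each region divided by cerebellum. Average of three rats ± SD.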

Rattus norvegicus [15] = assay: Effect of pretreatment with […] with a dose of 2 mg/kg (i.v.) on specific binding of [18F]ACF in rat brain hippocampus; type: ADME, organism-based; parameters: dose 2 mg/kg, route intravenous; details: in vivo, iv; how it was run: as §3
Rattus norvegicus [16] = organism: Rattus norvegicus; assay: Regional brain distribution of [18F]ACF radiolabeled compound in rat hippocampus after 2 min; type: ADME, organism-based; details: in vivo; how it was run: as §2
Rattus norvegicus [17] = assay: Ratio of effect of pretreatment with nisoxatine with a dose of 2 mg/kg (i.v.) on specific binding of [18F]ACF in rat brain cortex to that of cerebellum; type: ADME, organism-based; parameters: dose 2 mg/kg, route intravenous; details: in vivo, iv; how it was run: as §4
Rattus norvegicus [18] = organism: Rattus norvegicus; assay: Ratio of regional brain distribution of [18F]-ACF radiolabeled compound in rat remainder to that of cerebellum after 30 min; type: ADME, organism-based; details: in vivo, 0.5 h; how it was run: as §2
Rattus norvegicus [19] = organism: Rattus norvegicus; assay: Regional brain distribution of [18F]-ACF radiolabeled compound in rat cerebellum after 240 min; type: ADME, organism-based; details: in vivo, 4 h; how it was run: as §2
Rattus norvegicus [20] = organism: Rattus norvegicus; assay: Ratio of regional brain distribution of [18F]-ACF radiolabeled compound in rat hypothalamus to that of cerebellum after 2 min; type: ADME, organism-based; details: in vivo; how it was run: as §2
Rattus norvegicus [21] = organism: Rattus norvegicus; assay: Ratio of regional brain distribution of [18F]-ACF radiolabeled compound in rat cerebellum to that of cerebellum after 120 min; type: ADME, organism-based; details: in vivo, 2 h; how it was run: as §6
Rattus norvegicus [22] = assay: Ratio of effect of pretreatment with (+)-McN5652 with a dose of 2 mg/kg (i.v.) on specific binding of [18F]ACF in rat brain remainder to that of cerebellum; type: ADME, organism-based; parameters: dose 2 mg/kg, route intravenous; details: in vivo, iv; how it was run: as §4
Rattus norvegicus [23] = organism: Rattus norvegicus; assay: Organ distribution of [18F]ACF radiolabeled compound in rat heart after 120 min; type: ADME, organism-based; details: in vivo, 2 h; how it was run: as §5
Rattus norvegicus [24] = organism: Rattus norvegicus; assay: Regional brain distribution of [18F]ACF radiolabeled compound in rat striatum after 60 min; type: ADME, organism-based; details: in vivo, 1 h
How it was run: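 Rats, three per group, under ether anaesthesia, given 30 μCi no-carrier-added tracer in 0.2 mL saline into the femoral vein. They were killed at the stated time by cardiac excision under ether. Striatum and other brain regions were dissected, weighed and counted. %dose/g was calculated against counts of 1% of the injected dose, as mean ± SD of three rats.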

Rattus norvegicus [25] = organism: Rattus norvegicus; assay: Regional brain distribution of [18F]ACF radiolabeled compound in rat remainder (rest of brain) after 2 min; type: ADME, organism-based; details: in vivo; how it was run: as §2
Rattus norvegicus [26] = organism: Rattus norvegicus; assay: Organ distribution of [18F]ACF radiolabeled compound in rat spleen after 240 min; type: ADME, organism-based; details: in vivo, 4 h; how it was run: as §5
Rattus norvegicus [27] = assay: Ratio of effect of pretreatment with methylphenidate with a dose of 2 mg/kg (i.v.) on specific binding of [18F]-ACF in rat brain remainder to that of cerebellum; type: ADME, organism-based; parameters: dose 2 mg/kg, route intravenous; details: in vivo, iv; how it was run: as §4
Rattus norvegicus [28] = organism: Rattus norvegicus; assay: Regional brain distribution of [18F]ACF radiolabeled compound in rat hypothalamus after 30 min; type: ADME, organism-based; details: in vivo, 0.5 h; how it was run: as §2
Rattus norvegicus [29] = organism: Rattus norvegicus; assay: Ratio of regional brain distribution of [18F]-ACF radiolabeled compound in rat cerebellum to that of cerebellum after 2 min; type: ADME, organism-based; details: in vivo; how it was run: as §6
Rattus norvegicus [30] = organism: Rattus norvegicus; assay: Regional brain distribution of [18F]ACF radiolabeled compound in rat cortex after 60 min; type: ADME, organism-based; details: in vivo, 1 h; how it was run: as §2
Rattus norvegicus [31] = organism: Rattus norvegicus; assay: Organ distribution of [18F]-ACF radiolabeled compound in rat liver after 120 min; type: ADME, organism-based; details: in vivo, 2 h; how it was run: as §1
Rattus norvegicus [32] = organism: Rattus norvegicus; assay: Organ distribution of [18F]-ACF radiolabeled compound in rat skin after 120 min; type: ADME, organism-based; details: in vivo, 2 h; how it was run: as §1
Rattus norvegicus [33] = organism: Rattus norvegicus; assay: Organ distribution of [18F]-ACF radiolabeled compound in rat muscle after 30 min; type: ADME, organism-based, Muscle tissue; details: in vivo, 0.5 h; how it was run: as §1
Rattus norvegicus [34] = organism: Rattus norvegicus; assay: Organ distribution of [18F]ACF radiolabeled compound in rat blood after 240 min; type: ADME, organism-based; details: in vivo, 4 h; how it was run: as §5

Dose/g (Rattus norvegicus [1]): 1.76 % dose/organ
Dose/g (Rattus norvegicus [2]): 15.2 % dose/organ
Dose/g (Rattus norvegicus [3]): 1.76%
Dose/g (Rattus norvegicus [4]): 0.17%
Ratio (Rattus norvegicus [5]): 2.89
Ratio (Rattus norvegicus [6]): 2.75
Ratio (Rattus norvegicus [7]): 2.37
Ratio (Rattus norvegicus [8]): 2.1
Dose/g (Rattus norvegicus [9]): 6.56 % dose/organ
Dose/g (Rattus norvegicus [10]): 0.41%
Dose/g (Rattus norvegicus [11]): 0.47%
Dose/g (Rattus norvegicus [12]): 0.69 % dose/organ
Dose/g (Rattus norvegicus [13]): 4.65%
Ratio (Rattus norvegicus [14]): 1.24
Dose/g (Rattus norvegicus [15]): 0.46%
Dose/g (Rattus norvegicus [16]): 1.6%
Ratio (Rattus norvegicus [17]): 1.94
Ratio (Rattus norvegicus [18]): 1.8
Dose/g (Rattus norvegicus [19]): 0.02%
Ratio (Rattus norvegicus [20]): 1.37
Ratio (Rattus norvegicus [21]): 1
Ratio (Rattus norvegicus [22]): 1.37
Dose/g (Rattus norvegicus [23]): 0.06 % dose/organ
Dose/g (Rattus norvegicus [24]): 0.45%
Dose/g (Rattus norvegicus [25]): 1.69%
Dose/g (Rattus norvegicus [26]): 0.03 % dose/organ
Ratio (Rattus norvegicus [27]): 2.23
Dose/g (Rattus norvegicus [28]): 0.85%
Ratio (Rattus norvegicus [29]): 1
Dose/g (Rattus norvegicus [30]): 0.33%
Dose/g (Rattus norvegicus [31]): 5.9 % dose/organ
Dose/g (Rattus norvegicus [32]): 2.61 % dose/organ
Dose/g (Rattus norvegicus [33]): 10.7 % dose/organ
Dose/g (Rattus norvegicus [34]): 2.33 % dose/organ
Structure (SMILES): CN(C)Cc1ccccc1Sc1cc(F)c(Cl)cc1N
